Data set [1] concerns the target Beta-secretase 1 (Mus musculus) (UniProt P56818). The data set is described as follows: Inhibition of BACE1 in mouse N2a695 cells assessed as reduction in Abeta40 production at 10 uM incubated for 6 hrs by ELISA. The class given is cell-based. For orientation: In an ELISA, binding on a coated surface is turned into a signal by an enzyme label.
Data set [2] in a line: Cytotoxicity against mouse N2a695 cells assessed as reduction in cell viability at 10 uM incubated for 5 hrs by MTT assay. In kind it is cell-based. In a few lines:
(§1)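 Viability of N2a cells by MTT assay after 5 h and 24 h incubation with compound (10 μM; one comparator at 1 μM), scored as number of viable cells.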

Data set [3] in a line: Cytotoxicity against mouse N2a695 cells assessed as reduction in cell viability at 10 uM incubated for 24 hrs by MTT assay. The class given is cell-based. In a few lines: as §1
Data set [4] has as its target Beta-secretase 1 (Mus musculus) (UniProt P56818). The data set is described as follows: Inhibition of BACE1 in mouse N2a695 cells assessed as reduction in Abeta40 production at 10 uM incubated for 5 hrs by ELISA relative to control. The class given is cell-based.
Data set [5] has the same target. Kind of data set: Inhibition of BACE1 in mouse N2a695 cells assessed as reduction in Abeta42 production at 10 uM incubated for 5 hrs by ELISA relative to control. In kind it is cell-based. The essentials: (§2)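 N2a695 cells treated with compound (10 μM, or 20 μM for reference compound). Aβ42 in cell supernatant measured by human Aβ ELISA.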
Data set [6] is filed under the species Homo sapiens. Kind of data set: Inhibition of Abl (unknown origin) assessed as residual activity at 10 uM relative to control. In a few lines: (§3)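 Abl and Src kinase activity measured by an outside service with compounds at 10 μM; activity reported relative to control.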
The target in data set [7] is Proto-oncogene tyrosine-protein kinase Src (Homo sapiens) (UniProt P12931). The data set is described as follows: Inhibition of Src (unknown origin) assessed as residual activity at 10 uM relative to control. The essentials:
as §3

Data set [8] addresses Beta-secretase 1 (Mus musculus) (UniProt P56818). Kind of data set: Inhibition of BACE1 in mouse N2a695 cells assessed as reduction in Abeta40 production transfected with human APP-FL at 10 uM incubated for 5 hrs by ELISA. The class given is cell-based. The essentials:
(§4)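 N2a cells transfected with human APP-FL or APP-C99 treated with compounds at 10 μM. Aβ40 and Aβ42 in supernatants measured by ELISA; controls were BACE inhibitor MK8931 0.5 μM and γ-secretase inhibitor DAPT 1 μM.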

The target is the same in data set [9]. The data set is described as follows: Inhibition of BACE1 in mouse N2a695 cells transfected with human APP-FL assessed as reduction in Abeta42 production at 10 uM incubated for 5 hrs by ELISA. In kind it is cell-based. In a few lines:
as §4

For data set [10] the target is unchanged. Kind of data set: Inhibition of BACE1 in mouse N2a695 cells transfected with human APP-C99 assessed as reduction in Abeta42 production at 10 uM incubated for 5 hrs by ELISA. The class given is cell-based. The essentials:
as §4

The target is the same in data set [11]. The data set is described as follows: Inhibition of BACE1 in mouse N2a695 cells assessed as reduction in Abeta40 production transfected with human APP-C99 at 10 uM incubated for 5 hrs by ELISA. The class given is cell-based. The essentials:
as §4

For data set [12] the target is unchanged. The data set is described as follows: Inhibition of BACE1 in mouse N2a695 cells assessed as reduction in Abeta40 production at 5 uM pretreated with BACE IV for 1 hr and measured after 5 hrs by ELISA. In kind it is cell-based. In a few lines: (§5)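 N2a695 cells preincubated 1 h with DMSO or 0.5 μM BACE IV, then given fresh medium containing 5 μM compound. Aβ40 and Aβ42 measured by human Aβ ELISA as percent of DMSO or BACE IV-pretreated DMSO control. Duplicate or triplicate wells; average of three independent experiments.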

Data set [13] shares this target. Kind of data set: Inhibition of BACE1 in mouse N2a695 cells assessed as reduction in Abeta42 production at 5 uM pretreated with BACE IV for 1 hr and measured after 5 hrs by ELISA. In kind it is cell-based. The essentials:
as §5

The target is the same in data set [14]. The data set is described as follows: Inhibition of BACE1 in mouse N2a695 cells assessed as reduction in Abeta40 production at 20 uM incubated for 5 hrs by ELISA. In kind it is cell-based.
Data set [15] is filed under the species Mus musculus. Kind of data set: Inhibition of Abeta42 production in mouse N2a695 cells at 20 uM incubated for 5 hrs by ELISA. The class given is functional, cell-based. In a few lines:
as §2

A short description of data set [16]: Cytotoxicity against mouse N2a695 cells assessed as reduction in cell viability at 1 uM incubated for 5 and 24 hrs by MTT assay. The class given is cell-based. In a few lines:
as §1
A general note: Formazan colour is commonly taken as a measure of viable cells.

For data set [17], the species on record is Homo sapiens. Kind of data set: Inhibition of Abl (unknown origin) assessed as residual activity at 1 uM relative to control.
Data set [18] addresses Proto-oncogene tyrosine-protein kinase Src (Homo sapiens) (UniProt P12931). The data set is described as follows: Inhibition of Src (unknown origin) assessed as residual activity at 1 uM relative to control.

Active and inactive are the calls of the source. The calls are words filed in the database; no cut-off is given here. Some results are limits rather than exact numbers.

In general, inhibition refers to the drop in the measured response relative to a control, in per cent.

Proto-oncogene tyrosine-protein kinase Src (Homo sapiens), sequence (P12931 2-536 limits assumed): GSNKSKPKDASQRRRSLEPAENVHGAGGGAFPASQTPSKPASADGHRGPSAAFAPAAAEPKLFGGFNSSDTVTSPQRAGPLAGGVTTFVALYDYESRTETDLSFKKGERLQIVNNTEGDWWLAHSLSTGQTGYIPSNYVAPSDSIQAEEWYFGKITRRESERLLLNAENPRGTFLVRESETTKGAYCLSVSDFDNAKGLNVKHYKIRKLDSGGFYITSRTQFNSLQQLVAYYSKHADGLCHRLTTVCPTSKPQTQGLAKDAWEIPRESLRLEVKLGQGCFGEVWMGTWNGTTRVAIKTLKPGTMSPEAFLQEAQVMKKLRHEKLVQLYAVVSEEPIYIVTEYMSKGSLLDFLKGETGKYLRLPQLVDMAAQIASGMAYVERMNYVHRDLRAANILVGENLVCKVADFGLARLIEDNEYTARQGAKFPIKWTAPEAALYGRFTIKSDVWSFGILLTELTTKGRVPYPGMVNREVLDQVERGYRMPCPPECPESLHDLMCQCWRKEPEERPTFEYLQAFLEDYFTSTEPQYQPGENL
Beta-secretase 1 (Mus musculus), sequence (P56818 whole entry): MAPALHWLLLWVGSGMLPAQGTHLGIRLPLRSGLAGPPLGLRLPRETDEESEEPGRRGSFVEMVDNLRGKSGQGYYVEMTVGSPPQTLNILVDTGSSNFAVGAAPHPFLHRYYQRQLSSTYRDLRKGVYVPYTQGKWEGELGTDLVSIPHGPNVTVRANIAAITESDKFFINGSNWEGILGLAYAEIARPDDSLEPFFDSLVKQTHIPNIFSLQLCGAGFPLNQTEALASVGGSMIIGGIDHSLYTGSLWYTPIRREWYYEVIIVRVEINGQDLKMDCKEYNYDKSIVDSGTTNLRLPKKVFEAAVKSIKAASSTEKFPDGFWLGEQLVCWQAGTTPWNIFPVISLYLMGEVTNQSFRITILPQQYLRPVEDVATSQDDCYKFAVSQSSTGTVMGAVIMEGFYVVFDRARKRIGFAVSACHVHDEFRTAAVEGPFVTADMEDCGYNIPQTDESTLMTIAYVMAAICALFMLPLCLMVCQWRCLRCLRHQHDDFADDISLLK

With `CN1CCC(N2CCN(c3ncc4cc(-c5c(Cl)cc(NC(=O)OC(C)(C)C)cc5Cl)c(=O)n(C)c4n3)CC2)CC1`, the inhibition result in data set [1] is “Active”. In addition, the Activity entry in [2] is “Non-Toxic”; in data set [3], “Toxic”; in data set [6] it was 8.5%; in [7] it was 10.4%. Moreover, the inhibition in data set [4] and in [5] was above 50% each time.
With `CN1CCN(c2ncc3cc(-c4cc(Cl)cc(Cl)c4)c(=O)n(C)c3n2)CC1`, the inhibition entry in [1] was “Active”. Moreover, the Activity entry in data set [2] and in data set [3] was “Non-Toxic” in each case.
Regarding `Cn1c(=O)c(-c2c(Cl)cccc2Cl)cc2cnc(N3CCNCC3)nc21`, the Activity result in [2] and in data set [3] was “Non-Toxic” in each case. The inhibition entry in data set [8], in data set [9], in data set [10], in data set [12], in data set [13] and in data set [14] was “Active” each time. The inhibition result in [15] was “Active”. Besides, the inhibition entry in data set [11] is “inactive”.
`CN1CCC(N2CCN(c3ncc4cc(-c5c(Cl)cc(NC(=O)C(C)(C)C)cc5Cl)c(=O)n(C)c4n3)CC2)CC1`: the inhibition result in data set [1], in data set [8], in [9], in [10], in [12] and in data set [13] was “Active” throughout. Also, the Activity result in data set [2] was “Non-Toxic”; in [3], “Non-Toxic”; in [6], 3.2%; in data set [7], 8.9%. Further, the inhibition in data set [4] and in data set [5] was above 50% in each case. For the same compound, the inhibition entry in data set [11] was “inactive”.
As to `Cn1c(=O)c(-c2c(Cl)cc(NC(=O)OC(C)(C)C)cc2Cl)cc2cnc(N3CCN(c4ccncc4)CC3)nc21`, the inhibition result in data set [1], in data set [8], in [9], in data set [10], in [12] and in data set [13] was “Active” in each case. For the same compound, the Activity result is “Non-Toxic” in data set [2], “Non-Toxic” in [3], 0% in data set [6] and 8% in [7]. In addition, the inhibition in data set [4] and in data set [5] was above 50% throughout. In addition, the inhibition entry in [11] is “inactive”.
As for `Cc1ccc(NC(=O)c2ccc(CN3CCN(C)CC3)cc2)cc1Nc1nccc(-c2cccnc2)n1`, the inhibition result in data set [1] is “Active”.
Turning to `Cn1c(=O)c(-c2c(Cl)cccc2Cl)cc2cnc(N3CCN(Cc4ccccc4)CC3)nc21`, in data set [1], the inhibition result was “Active”. The values for the Activity result in [2] and in [3] were “Non-Toxic” and “Toxic”, respectively.
Turning to `Cn1c(=O)c(-c2c(Cl)cccc2Cl)cc2cnc(N3CCC(N4CCCCC4)CC3)nc21`, in [1], the inhibition entry was “Active”. The Activity entry in [2] and in data set [3] was “Non-Toxic” each time.
Regarding `CSc1cccc(Nc2ncc3cc(-c4c(Cl)cccc4Cl)c(=O)n(C)c3n2)c1`, the Activity result in data set [16] was “Non-Toxic”; in data set [17], 99.7%; in [18], 99.5%.
In the case of `CN1CCC(N2CCN(c3ncc4cc(-c5c(Cl)cccc5Cl)c(=O)n(C)c4n3)CC2)CC1`, in [1], the inhibition entry is “Active”. The Activity entry in data set [2] is “Non-Toxic”; in data set [3], “Non-Toxic”; in data set [6], 20.8%; in [7], 10.5%. Moreover, the inhibition in data set [4] and in data set [5] was above 50% in each case.
For the compound `Cl.Cn1c(=O)c(-c2c(Cl)cccc2Cl)cc2cnc(N3CCN(C4CCNCC4)CC3)nc21`, in data set [1], the inhibition entry was “Active”. Besides, the Activity entry in [2] and in data set [3] was “Non-Toxic” each time.
As for `CN1CCN(c2ncc3cc(-c4c(Cl)cc(NC(=O)C(C)(C)C)cc4Cl)c(=O)n(C)c3n2)CC1`, the inhibition entry in data set [1] is “Active”. Besides, the Activity result in data set [2] and in data set [3] was “Non-Toxic” throughout.

For the origin of these results see ChEMBL document CHEMBL4304833, “Development of Kinase Inactive PD173955 Analogues for Reducing Production of Aβ Peptides” (ACS Med Chem Lett, 2019).
